From the EternaBench riboswitch data

Tested on: MS2 coat protein
Assay: apparent Kd, MS2 coat protein; higher = weaker binding; RNA-MaP array
Summary of the method: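 Designed RNAs were produced on an Illumina sequencing chip by transcription of sequenced DNA templates. Binding to fluorescently labeled MS2 coat protein (1.5 nM to 3 μM) was measured at room temperature with or without input ligand. The apparent Kd is the median of per-cluster binding-curve fits. Designs were excluded when measured on fewer than 10 clusters.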

[1] = designed as: OFF switch for flavin mononucleotide, no ligand
[2] = ligand present: flavin mononucleotide, designed as: OFF switch for flavin mononucleotide
[3] = designed as: ON switch for flavin mononucleotide, no ligand
[4] = ligand present: flavin mononucleotide, designed as: ON switch for flavin mononucleotide

“UAUGUCGGGAAGAAGGUAAUAACGGGAUUGACAUGAGGAUCACCCAUGUGUACGAGUUAGUUGCUUAAGGAUAUUCUCGCCCAU” was tested. Which “apparent Kd” value [1] did it give?
Its value is 6.37 nM.

What about the “apparent Kd” value [2] of the same sequence?
Its value is 5.73 nM.

For “CUACCAAAUUGAGGAUAUAGCCUGGGAGAACCAAGUUCCAUGAAAUACAUGAGGAUCACCCAUGUCUAGAAGGCAACAAUGGCC”, which “apparent Kd” value [1] is on record?
Its value is 92.4 nM.

What about the “apparent Kd” value [2] of the same sequence?
The value was 145 nM.

Which results are given for “ACCCAUUUGUUAGGAUAUGACUCGAGACAGGUACAUGAGGAUCACCCAUGUUGUACAGGACCGUCUCAGAAGGAACGAACGUAU”?
apparent Kd [1]: 9.64 nM; apparent Kd [2]: 8.75 nM

“ACAAUGUGAGGAUAUCGUAAGCAUGACUAUGGCGCUAACACCGAGAAGGCACAUGAGGAUCACCCAUGUCCUGA” was tested. Which “apparent Kd” value [1] did it give?
Its value is 6.84 nM.

And the “apparent Kd” value [2]?
Its value is 10.7 nM.

How did the “apparent Kd” value (designed as: OFF switch for tryptophan, no ligand) turn out when “ACGCGCUGGGCGGCCGCCACUCACCUGCCGUGGACAUUUCGAGGUCACAUGAGGAUCACCCAUGUGAGGACCGGGCCCUGUAGGC” was run?
Its value is 13.2 nM.

What about the “apparent Kd” value (ligand present: tryptophan, designed as: OFF switch for tryptophan) of the same sequence?
The value was 21.2 nM.

“CCGCGUGCGGAAGGAUAUAUCCUAUGUUAGGAAAAUAACACAUGAGGAUCACCCAUGUCGAAGAGAUAGAAGGUCCGACAUACA” was tested. Which “apparent Kd” value [3] did it give?
The value was 29.5 nM.

What about the “apparent Kd” value [4] of the same sequence?
The value was 14 nM.

“UGACUGUGUGAGAAGGUGUUCCGCGCCCGGCCACAAGGAUAUCACAACGCUGCCCUACAUGAGGAUCACCCAUGUGAUUGCUAC” was tested. Which “apparent Kd” value [3] did it give?
Its value is 29.5 nM.

And the “apparent Kd” value [4]?
Its value is 25.8 nM.

How did the “apparent Kd” value [3] turn out when “AAGGUGCACGCUCAGGAUAUAUUCCAGGUUACAUGAGGAUCACCCAUGUAGGGUUGAAGAAGGACAUAGAAGGGAGCCUACUUGGC” was run?
The value was 32.6 nM.

And the “apparent Kd” value [4]?
The value was 21.6 nM.

What does the source list for “GGGUACAUCUAGAAGGAGAAUCCUCUUGACAUGAGGAUCACCCAUGUCGUAGUCAAGACUAAAAUCUAGGAUAUAGCUGUGCGU”?
apparent Kd [1]: 233 nM; apparent Kd [2]: 165 nM

With “CUUAACAAAGGAUAUACACAAAUGAUUAAGGUGCCGGGAAAACAUGAGGAUCACCCAUGUAGAAGGUUGUAACA” as the sequence, how does the “apparent Kd” value [1] read?
Its value is 8.1 nM.

What about the “apparent Kd” value [2] of the same sequence?
The value was 7.75 nM.

Which results are given for “CCUUAUUCAUAGAAGGAGUUCAUCCUACGUGGACUAGGAUAUAUAUUCGACAUGAGGAUCACCCAUGUAUCUGAGAUCGUGGUA”?
apparent Kd [1]: 29.3 nM; apparent Kd [2]: 26.2 nM

What does the source list for “UUACAGUCAGGAUAUUGAGUCACCCACAUGAGGAUCACCCAUGUACCUCGAAAACUGGAGCAAGAAGGGACUGCUG”?
apparent Kd [1]: 18.9 nM; apparent Kd [2]: 26.4 nM

What does the source list for “GUCUGAUGACAUGAGGAUCACCCAUGUUGUAGGGUUACCUUCAGAAGGGCGAACUCGUAUAGAGCGCAGGAUAUGAAUCAAAGA”?
apparent Kd [3]: 29.5 nM; apparent Kd [4]: 11.9 nM

What does the source list for “AAAGGAUUCAAGAAGGUACCCUAACAUGAGGAUCACCCAUGUCUCGGUGGCAUCAAGGUACCUGGUAAGGAUAUUGCAACCACU”?
apparent Kd [3]: 39.4 nM; apparent Kd [4]: 33.2 nM

What does the source list for “AUCGACAAAGGAUAUGAUGCGAAUGACAUGAGGAUCACCCAUGUGGAGCCAAGUGUCCCGUCAGAAGGUUGUACGU”?
apparent Kd [1]: 152 nM; apparent Kd [2]: 313 nM

For “CCGCGCACUGGAGGAUAUAAUCGAACAUGAGGAUCACCCAUGUUAGACGUGGUACGAGCGUUCCAUUAGAAGGCCACUCUGCGU”, which “apparent Kd” value [1] is on record?
The value was 27.1 nM.

What about the “apparent Kd” value [2] of the same sequence?
Its value is 52.8 nM.

Which results are given for “UUGGCGUCAGGAUAUACCGGUCGAUUCACAAUGAACUCCGUACAUGAGGAUCACCCAUGUAGAAGGGACAGUGG”?
apparent Kd [1]: 6.22 nM; apparent Kd [2]: 6.07 nM

What does the source list for “UCGAUGGUAUCUGAUACCAGUAGCGUGCGUUACAUGAGGAUCACCCAUGUGCCUAUACUUUACCCUUGGCAGCAGUGGAUUCGAU”?
apparent Kd (designed as: ON switch for theophylline, no ligand): 207 nM; apparent Kd (ligand present: theophylline, designed as: ON switch for theophylline): 58.5 nM

For “AAUAGCUAAGGAUAUACGUACUCAGAGUGAUAAAUCAAAUAACAUGAGGAUCACCCAUGUAGAAGGAAGAAAUA”, which “apparent Kd” value [1] is on record?
The value was 30.9 nM.

And the “apparent Kd” value [2]?
The value was 26.1 nM.

Which “apparent Kd” value [1] does the source give for “UAUGUACAUGAGGAUCACCCAUGUUAGGAUAUAUGGCCGCGCUUUAAACACCGUGCACAUAGAAGGAACAUUUG” here?
Its value is 35 nM.

And the “apparent Kd” value [2]?
The value was 33.7 nM.

Which “apparent Kd” value [3] does the source give for “CAUUCACUAACUCCACAUGAGGAUCACCCAUGUUGAGGUCCGAGAAGGUGCACUACGUGGGAGCGCAAGGAUAUCGCCUAGUAA” here?
The value was 9.84 nM.

And the “apparent Kd” value [4]?
The value was 7.64 nM.

Which results are given for “AUGCCACUUAAGAAGGCGGCGUGAUGCUUAGCGUUGAGACAUGAGGAUCACCCAUGUGACGUACCCGAGGAUAUUAAUGGAAUC”?
apparent Kd [3]: 17 nM; apparent Kd [4]: 11.7 nM

What does the source list for “GGAAGUAGAUGUCAGGAUAUCAAAAGCAUAACAUGAGGAUCACCCAUGUCCAAAAGGCAGAGAAUUGAGAAGGGACGUAGGUUACA”?
apparent Kd [3]: 42.2 nM; apparent Kd [4]: 14.4 nM

With “CAUCAAAAGCUAGGAUAUACCUAGAGUACCGGAACAUGAGGAUCACCCAUGUUAGAGUGAUGCUGGUAGAAGGAGCUGGUAAAG” as the sequence, how does the “apparent Kd” value [3] read?
Its value is 31.9 nM.

And the “apparent Kd” value [4]?
The value was 15.8 nM.

Which “apparent Kd” value [1] does the source give for “GAACUGUGAGGAUAUACAUGAGGAUCACCCAUGUUUGUGUUGGCACGCACUCGGGCAAGUAGAAGGCACAGAUG” here?
The value was 44 nM.

What about the “apparent Kd” value [2] of the same sequence?
The value was 73.7 nM.

Which “apparent Kd” value [3] does the source give for “GAACAACAUGAGGAUCACCCAUGUGACAGCCGUCAAGGAUAUUCCGGGAAAGGAGGUCCGGAAGAAGGUGAUCGUA” here?
Its value is 265 nM.

And the “apparent Kd” value [4]?
The value was 341 nM.

For “AUUACCCCAUGAGGAUAUCCAAUAAGGAGAGACAUGAGGAUCACCCAUGUCGACGGACGCAUACAGGAGAAGGCAUGGACUAGC”, which “apparent Kd” value [3] is on record?
Its value is 13.6 nM.

And the “apparent Kd” value [4]?
The value was 7.54 nM.
